In general, EC50 refers to the concentration at which the effect is half-maximal. A lower EC50 goes with greater potency. By kon is commonly meant the second-order rate constant of association.

The target of assay [1] is T1, Adenosine receptor A1 (Homo sapiens) (UniProt P30542).
T1 sequence (whole entry): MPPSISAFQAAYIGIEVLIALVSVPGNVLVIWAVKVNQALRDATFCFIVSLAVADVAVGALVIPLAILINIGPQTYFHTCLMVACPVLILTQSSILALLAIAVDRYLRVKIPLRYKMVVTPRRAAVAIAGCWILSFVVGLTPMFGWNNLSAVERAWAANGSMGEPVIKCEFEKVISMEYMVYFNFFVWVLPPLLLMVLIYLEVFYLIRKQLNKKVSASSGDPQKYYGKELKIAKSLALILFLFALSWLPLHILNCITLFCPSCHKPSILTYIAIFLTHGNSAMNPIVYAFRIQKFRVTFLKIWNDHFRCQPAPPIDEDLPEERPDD
Put plainly: Percent remaining of radioligand [3H]CCPA binding to human adenosine A1 receptor at 10 uM. An outline of the steps:
(§1)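 Radioligand displacement: CHO human A1 receptor membranes (40 μg protein, 2 IU/mL adenosine deaminase) with ~1.0 nM [3H]CCPA plus fixed or increasing compound, 60 min at 25 °C in Tris-HCl. Nonspecific binding defined with 10 μM DPCPX. Ice-cold dilution, GF/B filtration, scintillation counting. Results as % specific binding, control 100%. Means of 2–3 experiments in duplicate.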

In assay [2] the target is T1, Adenosine receptor A1 (Homo sapiens). The experiment in a line: Percent remaining of radioligand [3H]DPCPX binding to human adenosine A1 receptor at 1 uM. An outline of the steps:
(§2)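 CHO human A1 receptor membranes (40 μg protein, 2 IU/mL adenosine deaminase) incubated 60 min at 25 °C in Tris-HCl with ~1.6 nM [3H]DPCPX and a fixed compound concentration. Nonspecific binding defined with 10 μM CPA. Filtration on GF/B, scintillation counting. Reported as % specific binding remaining (control 100%, nonspecific 0%). Means of 2–3 experiments in duplicate.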

The target is the same in assay [3]. The experiment in a line: Percent remaining of radioligand [3H]DPCPX binding to human adenosine A1 receptor at 10 uM. Summed up:
as §2

The target of assay [4] is T2, Adenosine receptor A1 (Homo sapiens, UniProt P30542).
T2 sequence (P30542 whole entry): T1 sequence (whole entry)
The experiment in a line: Effective concentration for displacement of [3H]-CCPA from human adenosine A1 receptor after 60 min. Summed up: as §1
(In a radioligand displacement assay an active substance lowers the binding of a labelled ligand.)

The target of assay [5] is T2, Adenosine receptor A1. Put plainly: Effective concentration for displacement of [3H]CCPA from human A1 adenosine receptor after 60 min. Summed up: as §1
In assay [6] the target is T1, Adenosine receptor A1 (Homo sapiens). The experiment in a line: Dissociation constant for [3H]DPCPX binding to human adenosine A1 receptor plus or minus compound (10 uM); t1/2 = 6.61 min.
The target is the same in assay [7]. Put plainly: Association constant for [3H]DPCPX binding to human adenosine A1 receptor plus or minus compound (10 uM); appt1/2 = 3.85 min. An outline of the steps: (§3)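 Membranes from CHO cells expressing recombinant human A1 receptor (40 μg protein) preincubated 30 min at 25 °C with compound. Association started by adding [3H]DPCPX (0.34–0.36 nM), stopped at time points by rapid dilution, then filtered on GF/B and washed with ice-cold buffer. Membranes carry 2 IU/mL adenosine deaminase.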

For assay [8] the target is unchanged. Put plainly: Dissociation constant for [3H]-CCPA binding to human adenosine A1 receptor plus or minus compound (10 uM); t1/2 = 5.37 min.
The target is the same in assay [9]. Put plainly: Dissociation constant for [3H]CCPA binding to human adenosine A1 receptor plus or minus compound (7 uM); t1/2 = 6.48 min.
Assay [10] has the same target. Put plainly: Dissociation constant for [3H]DPCPX binding to human adenosine A1 receptor plus or minus compound (7 uM); t1/2 = 5.27 min.
The target is the same in assay [11]. Put plainly: Association constant for [3H]DPCPX binding to human Adenosine A1 receptor plus or minus compound (7 uM); appt1/2 = 1.77 min. Summed up:
as §3

With `CC/N=c1\nc(-c2ccc(C)cc2)n(-c2ccc(C)cc2)s1`, the results for the Remaining in assay [1], in [2] and in assay [3] were 32%, 100% and 61%, respectively. The concentration for a half-maximal effect (EC50) in assay [4] worked out at 1.6 µM.
In the case of `CC/N=c1\nc(-c2ccccc2)n(-c2ccc(OC)cc2)s1`, the Remaining in assay [1] worked out at 24%; in assay [2], 103%; in [3] it was 120%.
For `C/N=c1\nc(-c2ccccc2)n(-c2ccc(Cl)cc2)s1`, the Remaining in [1] stood at 33%; in assay [2] it was 94%; in assay [3], 126%.
Take `C/N=c1\nc(-c2ccccc2)n(-c2cccc(Cl)c2)s1`: the Remaining amounted to 35% in [1], 96% in assay [2] and 108% in assay [3].
For `C/N=c1\nc(-c2ccccc2)n(-c2cccc(C)c2)s1`, the Remaining in assay [1] was found to be 5%; in assay [2], 99%; in [3] it was 109%. The molecule also registered an EC50 in [5] of 0.64 µM.
On to `C/N=c1\nc(-c2ccccc2)n(-c2ccc(C)cc2)s1`, for which the figures for the Remaining in assay [1], in [2] and in assay [3] were 31%, 99% and 123%, respectively.
Turning to `C/N=c1\nc(-c2ccccc2)n(-c2ccccc2)s1`, the figures for the k off in [6] and in [8] were 0.00184 s⁻¹ and 0.00217 s⁻¹, respectively. Besides, the Remaining in assay [1] amounted to 10%; in assay [2] it was 104%; in [3], 149%. Moreover, in assay [7], the kon is 3.5e+06 M⁻¹ s⁻¹. Besides, the 50% effective concentration (EC50) in assay [4] was determined as 2.8 µM.
With `CC/N=c1\nc(-c2ccccc2)n(-c2ccc(Cl)c(Cl)c2)s1`, the Remaining in assay [1] was 35%; in [2], 100%; in [3] it was 90%.
As to `C/N=c1\nc(-c2cccc(Cl)c2)n(-c2cccc(Cl)c2)s1`, the values for the Remaining in [1], in assay [2] and in assay [3] were 36%, 96% and 93%, respectively.
Turning to `C/N=c1\nc(-c2ccc(Cl)cc2)n(-c2ccc(Cl)cc2)s1`, the Remaining was 20% in assay [1], 93% in assay [2] and 119% in assay [3].
The like results for `C/N=c1\nc(-c2ccccc2)n(-c2ccc(Cl)c(Cl)c2)s1` were, in that order, 33%, 94% and 111%.
The corresponding values for `CC/N=c1\nc(-c2ccccc2)n(-c2ccc(Cl)cc2)s1` are 30%, 104% and 109%.
Consider `CC/N=c1\nc(-c2ccc(Cl)cc2)n(-c2ccc(Cl)cc2)s1`, for which the Remaining in [1] amounted to 24%; in assay [2], 95%; in [3], 84%.
In the case of `C/N=c1\nc(-c2ccccc2)n(-c2ccc(OC)cc2)s1`, the k off amounted to 0.00184 s⁻¹ in assay [9] and 0.00217 s⁻¹ in assay [10]. The figures for the Remaining in assay [1], in assay [2] and in [3] were 24%, 103% and 132%, respectively. In addition, the kon in assay [11] is 1.98e+07 M⁻¹ s⁻¹. In addition, a half-maximal response in assay [4] (EC50) required 2.4 µM.
Take `C/N=c1\nc(-c2ccc(C)cc2)n(-c2ccc(C)cc2)s1`: the values for the Remaining in [1], in [2] and in assay [3] were 20%, 104% and 97%, respectively.
The like results for `CC/N=c1\nc(-c2ccccc2)n(-c2ccccc2)s1` were, in that order, 6%, 103% and 114%.
The like results for `CC/N=c1\nc(-c2ccccc2)n(-c2cccc(C)c2)s1` were, in that order, 6%, 98% and 75%.
The corresponding values for `CC/N=c1\nc(-c2ccccc2)n(-c2cccc(Cl)c2)s1` are 39%, 101% and 86%.
With `C/N=c1\nc(-c2ccc(Cl)cc2)n(-c2ccccc2)s1`, the Remaining in assay [1] worked out at 15%; in [2] it was 106%; in assay [3], 119%.
Turning to `Cc1sc(N)c(C(=O)c2cccc(C(F)(F)F)c2)c1C`, the Remaining in [1] is 225%; in assay [2], 87%; in assay [3] it was 68%.
The like results for `C/N=c1\nc(-c2ccc(OC)cc2)n(-c2ccccc2)s1` were, in that order, 35%, 100% and 114%.
The like results for `CC/N=c1\nc(-c2ccccc2)n(-c2ccc(C)cc2)s1` were, in that order, 28%, 101% and 105%.

Values taken from ChEMBL document CHEMBL1148397, “Synthesis and biological evaluation of 2,3,5-substituted [1,2,4]thiadiazoles as allosteric modulators of adenosine receptors” (J Med Chem, 2004).
